Activity calls are given as the source filed them. The rule behind the calls is not given here.
Assays:
Rattus norvegicus = organism: Rattus norvegicus; test: Selectivity ratio of IC50 for rat BuChE to rat IC50 for AchE
Summary of the method: (§1)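 Modified Ellman colorimetric cholinesterase assay. The AChE source was rat cortex homogenate and the BuChE source was rat serum. Inhibition was measured against each enzyme, and selectivity was taken as the BuChE IC50 over the AChE IC50.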

Acetylcholinesterase = biological target: T1, Acetylcholinesterase (Rattus norvegicus, UniProt P37136); test: Inhibition of AChE in rat cortex […]
T1 sequence (P37136 whole entry): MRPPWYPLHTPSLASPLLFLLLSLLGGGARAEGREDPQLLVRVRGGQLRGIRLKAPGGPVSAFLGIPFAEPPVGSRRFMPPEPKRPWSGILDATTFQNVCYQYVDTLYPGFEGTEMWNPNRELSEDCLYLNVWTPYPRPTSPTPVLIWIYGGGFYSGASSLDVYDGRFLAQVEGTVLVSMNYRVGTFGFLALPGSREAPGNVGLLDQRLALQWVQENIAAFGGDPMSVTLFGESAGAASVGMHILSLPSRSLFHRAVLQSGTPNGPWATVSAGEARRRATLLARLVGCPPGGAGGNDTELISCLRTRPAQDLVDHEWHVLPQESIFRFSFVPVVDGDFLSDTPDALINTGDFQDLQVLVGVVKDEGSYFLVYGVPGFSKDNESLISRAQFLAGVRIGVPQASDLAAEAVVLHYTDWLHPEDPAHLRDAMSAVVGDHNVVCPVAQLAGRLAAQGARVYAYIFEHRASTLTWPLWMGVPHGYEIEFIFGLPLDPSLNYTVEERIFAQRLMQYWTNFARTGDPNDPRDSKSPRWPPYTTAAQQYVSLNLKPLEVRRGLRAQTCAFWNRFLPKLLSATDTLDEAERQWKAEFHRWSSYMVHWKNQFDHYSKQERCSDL

Mus musculus = organism: Mus musculus; test: Neuroprotection against scopolamine-induced spartial performance deficits in mouse by water maze test; assay type: functional, organism-based
Butyrylcholinesterase = Butyrylcholinesterase (Rattus norvegicus, UniProt Q9JKC1); test: Inhibition of BuChE in rat serum; assay type: cell-free; summary of the method: as §1
PC-12 [1] = test: Reduction of amyloid beta peptide-induced cytotoxicity in PC12 cells; assay type: functional, cell-based; conditions: Rattus norvegicus
PC-12 [2] = test: Inhibition of amyloid beta peptide-induced redox disequilibrium assessed as increase in GSHPx activity in PC12 cells; assay type: functional, cell-based; conditions: Rattus norvegicus
PC-12 [3] = test: Inhibition of amyloid beta peptide-induced redox disequilibrium assessed as decrease in SOD activity in PC12 cells; assay type: functional, cell-based; conditions: Rattus norvegicus
PC-12 [4] = test: Inhibition of amyloid beta peptide-induced redox disequilibrium assessed as decrease in MDA level in PC12 cells; assay type: functional, cell-based; conditions: Rattus norvegicus
PC-12 [5] = test: Inhibition of staurosporine-induced apoptosis in PC12 cells; assay type: functional, cell-based; conditions: Rattus norvegicus

Sequence of Butyrylcholinesterase (Q9JKC1 whole entry): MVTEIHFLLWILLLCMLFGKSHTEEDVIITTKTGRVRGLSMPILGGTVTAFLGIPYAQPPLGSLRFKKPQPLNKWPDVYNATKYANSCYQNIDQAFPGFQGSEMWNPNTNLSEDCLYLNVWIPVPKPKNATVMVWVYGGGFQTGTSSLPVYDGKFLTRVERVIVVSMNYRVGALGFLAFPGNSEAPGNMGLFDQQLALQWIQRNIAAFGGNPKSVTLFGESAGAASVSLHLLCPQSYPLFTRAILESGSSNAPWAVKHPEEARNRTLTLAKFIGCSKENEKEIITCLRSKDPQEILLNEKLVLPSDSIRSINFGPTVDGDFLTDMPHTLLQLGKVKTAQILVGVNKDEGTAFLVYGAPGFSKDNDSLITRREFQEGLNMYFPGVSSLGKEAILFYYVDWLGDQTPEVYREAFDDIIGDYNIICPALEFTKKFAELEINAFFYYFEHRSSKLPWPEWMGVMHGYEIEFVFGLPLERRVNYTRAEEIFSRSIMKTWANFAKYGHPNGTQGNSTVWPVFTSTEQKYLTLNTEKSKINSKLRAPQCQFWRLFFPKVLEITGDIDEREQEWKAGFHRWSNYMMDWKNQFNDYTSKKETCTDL

SMILES	Ratio IC50 (Rattus norvegicus)	IC50 (Acetylcholinesterase) [nM]	also measured
CC1=C[C@H]2Cc3[nH]c(=O)ccc3[C@@]3(C1)[C@@H]2CCCN3CCN1CCCN(CCN2CCC[C@@H]3[C@H]4C=C(C)C[C@]32c2ccc(=O)[nH]c2C4)CC1	573	–	–
CC1=C[C@H]2Cc3[nH]c(=O)ccc3[C@@]3(C1)[C@@H]2CCCN3C(=O)CN(C)CCCCCCCCN(C)Cc1ccccn1	–	41.2	–
CC1=C[C@H]2Cc3[nH]c(=O)ccc3[C@@]3(C1)[C@@H]2CCCN3CCN(C)CCCN(C)CCN1CCC[C@@H]2[C@H]3C=C(C)C[C@]21c1ccc(=O)[nH]c1C3	–	416	–
CC1=C[C@H]2Cc3[nH]c(=O)ccc3[C@@]3(C1)[C@@H]2CCCN3C(=O)CN(C)CCCCCCN(C)Cc1cccc2ccccc12	–	124	–
CC1=C[C@H]2Cc3[nH]c(=O)ccc3[C@@]3(C1)[C@@H]2CCCN3C(=O)CCN1CCN(CCC(=O)N2CCC[C@@H]3[C@H]4C=C(C)C[C@]32c2ccc(=O)[nH]c2C4)CC1	–	170	–
COc1ccccc1CN(C)CCCCCCCCCCCCN(C)CC(=O)N1CCC[C@@H]2[C@H]3C=C(C)C[C@]21c1ccc(=O)[nH]c1C3	–	62.2	–
CC1=C[C@H]2Cc3[nH]c(=O)ccc3[C@@]3(C1)[C@@H]2CCCN3CCCN(C)CCCCCCN(C)CCCN1CCC[C@@H]2[C@H]3C=C(C)C[C@]21c1ccc(=O)[nH]c1C3	–	33.6	–
CC1=C[C@H]2Cc3[nH]c(=O)ccc3[C@@]3(C1)[C@@H]2CCCN3C(=O)CN1CCN(CC(=O)N2CCC[C@@H]3[C@H]4C=C(C)C[C@]32c2ccc(=O)[nH]c2C4)CC1	> 157	–	–
CC1=C[C@H]2Cc3[nH]c(=O)ccc3[C@@]3(C1)[C@@H]2CCCN3C(=O)CCN(C)CCCCCCCCCCN(C)CCC(=O)N1CCC[C@@H]2[C@H]3C=C(C)C[C@]21c1ccc(=O)[nH]c1C3	5510	11.8	Activity (Mus musculus): Active; IC50 (Butyrylcholinesterase): 65000 nM; Activity (PC-12 [1]): Active; Activity (PC-12 [2]): Active; Activity (PC-12 [3]): Active; Activity (PC-12 [4]): Active; Activity (PC-12 [5]): Active
CC1=C[C@H]2Cc3[nH]c(=O)ccc3[C@@]3(C1)[C@@H]2CCCN3CCCN1CCN(CCCN2CCC[C@@H]3[C@H]4C=C(C)C[C@]32c2ccc(=O)[nH]c2C4)CC1	–	202	–
CC1=C[C@H]2Cc3[nH]c(=O)ccc3[C@@]3(C1)[C@@H]2CCCN3C(=O)CCN(C)CCCCCCCCCCCCN(C)CCC(=O)N1CCC[C@@H]2[C@H]3C=C(C)C[C@]21c1ccc(=O)[nH]c1C3	3830	23.1	IC50 (Butyrylcholinesterase): 88400 nM
CC1=C[C@H]2Cc3[nH]c(=O)ccc3[C@@]3(C1)[C@@H]2CCCN3C(=O)CN(CC(=O)N1CCC[C@@H]2[C@H]3C=C(C)C[C@]21c1ccc(=O)[nH]c1C3)C1CC1	–	1000	–
CC1=C[C@H]2Cc3[nH]c(=O)ccc3[C@@]3(C1)[C@@H]2CCCN3C(=O)CCN(C)CCCCCCN(C)CCC(=O)N1CCC[C@@H]2[C@H]3C=C(C)C[C@]21c1ccc(=O)[nH]c1C3	1890	35.9	IC50 (Butyrylcholinesterase): 67900 nM
CC1=C[C@H]2Cc3[nH]c(=O)ccc3[C@@]3(C1)[C@@H]2CCCN3C(=O)CN(C)CCCCCCCCCCN(C)Cc1ccncc1	–	50	–
CC1=C[C@H]2Cc3[nH]c(=O)ccc3[C@@]3(C1)[C@@H]2CCCN3C(=O)CN(C)CCCCCCCCCCN(C)Cc1ccc(F)cc1	67	52	IC50 (Butyrylcholinesterase): 3480 nM
CC1=C[C@H]2Cc3[nH]c(=O)ccc3[C@@]3(C1)[C@@H]2CCCN3CCN1CCN(CN2CCC[C@@H]3[C@H]4C=C(C)C[C@]32c2ccc(=O)[nH]c2C4)CC1	472	407	IC50 (Butyrylcholinesterase): 192000 nM
CC1=C[C@H]2Cc3[nH]c(=O)ccc3[C@@]3(C1)[C@@H]2CCCN3C(=O)CN(C)CCCCCCCCCCN(C)Cc1ccccn1	–	42	–
CC1=C[C@H]2Cc3[nH]c(=O)ccc3[C@@]3(C1)[C@@H]2CCCN3CCN(CCN1CCC[C@@H]2[C@H]3C=C(C)C[C@]21c1ccc(=O)[nH]c1C3)C1CC1	–	695	–
CCCN(CCN1CCC[C@@H]2[C@H]3C=C(C)C[C@]21c1ccc(=O)[nH]c1C3)CCN1CCC[C@@H]2[C@H]3C=C(C)C[C@]21c1ccc(=O)[nH]c1C3	–	1010	–
CC1=C[C@H]2Cc3[nH]c(=O)ccc3[C@@]3(C1)[C@@H]2CCCN3C(=O)CCN1CCCN(CCC(=O)N2CCC[C@@H]3[C@H]4C=C(C)C[C@]32c2ccc(=O)[nH]c2C4)CC1	–	179	–
CC1=C[C@H]2Cc3[nH]c(=O)ccc3[C@@]3(C1)[C@@H]2CCCN3C(=O)CN(C)CCCCCCCCCCCCN(C)Cc1ccccn1	–	65.8	–

SMILES	Ratio IC50 (Rattus norvegicus)	IC50 (Acetylcholinesterase) [nM]	also measured
CC1=C[C@H]2Cc3[nH]c(=O)ccc3[C@@]3(C1)[C@@H]2CCCN3C(=O)CN(C)CCCCCCN(C)CC(=O)N1CCC[C@@H]2[C@H]3C=C(C)C[C@]21c1ccc(=O)[nH]c1C3	846	76.2	IC50 (Butyrylcholinesterase): 64500 nM
CC1=C[C@H]2Cc3[nH]c(=O)ccc3[C@]3(C1)NCCC[C@H]23	12	–	–
CC1=C[C@H]2Cc3[nH]c(=O)ccc3[C@@]3(C1)[C@@H]2CCCN3C(=O)CN(C)CCCCCCCCN(C)CC(=O)N1CCC[C@@H]2[C@H]3C=C(C)C[C@]21c1ccc(=O)[nH]c1C3	1290	50.8	IC50 (Butyrylcholinesterase): 65400 nM
CC1=C[C@H]2Cc3[nH]c(=O)ccc3[C@@]3(C1)[C@@H]2CCCN3C(=O)CN(C)CCCCCCCCCCCCN(C)Cc1ccc(F)cc1	–	309	–
CC1=C[C@H]2Cc3[nH]c(=O)ccc3[C@@]3(C1)[C@@H]2CCCN3CCN(C)CCN(C)CCN1CCC[C@@H]2[C@H]3C=C(C)C[C@]21c1ccc(=O)[nH]c1C3	–	3480	–
COc1ccccc1CN(C)CCCCCCCCCCN(C)CC(=O)N1CCC[C@@H]2[C@H]3C=C(C)C[C@]21c1ccc(=O)[nH]c1C3	410	21.1	IC50 (Butyrylcholinesterase): 8650 nM
CC1=C[C@H]2Cc3[nH]c(=O)ccc3[C@@]3(C1)[C@@H]2CCCN3C(=O)CN(C)CCCCCCCCN(C)Cc1ccc(F)cc1	–	56.5	–
CC1=C[C@H]2Cc3[nH]c(=O)ccc3[C@@]3(C1)[C@@H]2CCCN3C(=O)CN(C)CCCN(C)CC(=O)N1CCC[C@@H]2[C@H]3C=C(C)C[C@]21c1ccc(=O)[nH]c1C3	127	471	IC50 (Butyrylcholinesterase): 60000 nM
CC1=C[C@H]2Cc3[nH]c(=O)ccc3[C@@]3(C1)[C@@H]2CCCN3CCN(C)CCCCCCN(C)CCN1CCC[C@@H]2[C@H]3C=C(C)C[C@]21c1ccc(=O)[nH]c1C3	–	78.4	–
CC1=C[C@H]2Cc3[nH]c(=O)ccc3[C@@]3(C1)[C@@H]2CCCN3CCCN(C)CCCCCCCCCCN(C)CCCN1CCC[C@@H]2[C@H]3C=C(C)C[C@]21c1ccc(=O)[nH]c1C3	–	26.2	–
CC1=C[C@H]2Cc3[nH]c(=O)ccc3[C@@]3(C1)[C@@H]2CCCN3C(=O)CN1CCCN(CC(=O)N2CCC[C@@H]3[C@H]4C=C(C)C[C@]32c2ccc(=O)[nH]c2C4)CC1	838	204	–
CC1=C[C@H]2Cc3[nH]c(=O)ccc3[C@@]3(C1)[C@@H]2CCCN3C(=O)CN(C)CCCCCCCCCCCCN(C)CC(=O)N1CCC[C@@H]2[C@H]3C=C(C)C[C@]21c1ccc(=O)[nH]c1C3	–	53.4	–
CC1=C[C@H]2Cc3[nH]c(=O)ccc3[C@@]3(C1)[C@@H]2CCCN3C(=O)CCN(C)CCCCCCCCN(C)CCC(=O)N1CCC[C@@H]2[C@H]3C=C(C)C[C@]21c1ccc(=O)[nH]c1C3	3400	18.5	IC50 (Butyrylcholinesterase): 63000 nM
CC1=C[C@H]2Cc3[nH]c(=O)ccc3[C@@]3(C1)[C@@H]2CCCN3CCCN(C)CCCCCCCCN(C)CCCN1CCC[C@@H]2[C@H]3C=C(C)C[C@]21c1ccc(=O)[nH]c1C3	–	40.6	–
CC1=C[C@H]2Cc3[nH]c(=O)ccc3[C@@]3(C1)[C@@H]2CCCN3C(=O)CN(C)CCCCCCCCCCN(C)Cc1cccc2ccccc12	–	121	–
CC1=C[C@H]2Cc3[nH]c(=O)ccc3[C@@]3(C1)[C@@H]2CCCN3CCN(C)CCCCCCCCN(C)CCN1CCC[C@@H]2[C@H]3C=C(C)C[C@]21c1ccc(=O)[nH]c1C3	–	20.1	–
CCCN(CC(=O)N1CCC[C@@H]2[C@H]3C=C(C)C[C@]21c1ccc(=O)[nH]c1C3)CC(=O)n1c2c(ccc1=O)[C@@]13CC(C)=C[C@@H](C2)[C@H]1CCCN3	–	157	–
CC1=C[C@H]2Cc3[nH]c(=O)ccc3[C@@]3(C1)[C@@H]2CCCN3C(=O)CN(C)CCN(C)CC(=O)N1CCC[C@@H]2[C@H]3C=C(C)C[C@]21c1ccc(=O)[nH]c1C3	–	1020	–
CC1=C[C@H]2Cc3[nH]c(=O)ccc3[C@@]3(C1)[C@@H]2CCCN3C(=O)CN(C)CCCCCCCCCCN(C)Cc1cccnc1	–	–	IC50 (Butyrylcholinesterase): 12900 nM
CC1=C[C@H]2Cc3[nH]c(=O)ccc3[C@@]3(C1)[C@@H]2CCCN3CCCN1CCCN(CCCN2CCC[C@@H]3[C@H]4C=C(C)C[C@]32c2ccc(=O)[nH]c2C4)CC1	–	332	–

From ChEMBL document CHEMBL1146308 (Bioorg Med Chem, 2007)
